Test results: the M2OR odorant receptor database
Positions count from the first letter of the chain named.

Legend:
Conditions in all cases: stereoisomer not certain
[1] = biological target: T1, OR3A1 (Homo sapiens) (UniProt P47881)
T1 sequence (whole entry): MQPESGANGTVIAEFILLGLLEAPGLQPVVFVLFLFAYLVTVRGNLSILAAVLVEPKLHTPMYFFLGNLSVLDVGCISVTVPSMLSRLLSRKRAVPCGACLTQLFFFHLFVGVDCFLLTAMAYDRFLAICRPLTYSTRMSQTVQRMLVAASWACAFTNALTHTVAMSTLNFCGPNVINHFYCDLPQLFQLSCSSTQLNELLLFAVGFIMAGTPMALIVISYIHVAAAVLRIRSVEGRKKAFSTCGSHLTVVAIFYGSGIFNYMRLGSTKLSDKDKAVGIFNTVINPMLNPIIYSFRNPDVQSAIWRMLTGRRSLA
Procedure, shortened: (§1)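 Whether a receptor–molecule pair is responsive (active) rests on the original authors' judgment that its measured signal was statistically different from baseline. Pairs without that judgment are non-responsive (inactive). Sources used varied assay methods, commonly transient luciferase assays in mammalian cell lines.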

[2] = biological target: T2, OR2W3 (Homo sapiens) (UniProt Q7Z3T1)
T2 sequence (whole entry): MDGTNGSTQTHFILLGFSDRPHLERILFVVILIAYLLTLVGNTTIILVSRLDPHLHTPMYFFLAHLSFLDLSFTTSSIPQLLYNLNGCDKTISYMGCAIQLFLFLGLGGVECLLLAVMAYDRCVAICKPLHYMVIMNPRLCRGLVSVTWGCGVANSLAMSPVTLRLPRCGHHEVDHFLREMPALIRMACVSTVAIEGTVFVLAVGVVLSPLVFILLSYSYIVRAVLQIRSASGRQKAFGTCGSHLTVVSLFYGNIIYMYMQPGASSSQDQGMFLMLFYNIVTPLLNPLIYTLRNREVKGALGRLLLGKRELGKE
Procedure, shortened: as §1

[3] = biological target: T3, OR2W5P (Homo sapiens) (UniProt A6NFC9)
T3 sequence (whole entry): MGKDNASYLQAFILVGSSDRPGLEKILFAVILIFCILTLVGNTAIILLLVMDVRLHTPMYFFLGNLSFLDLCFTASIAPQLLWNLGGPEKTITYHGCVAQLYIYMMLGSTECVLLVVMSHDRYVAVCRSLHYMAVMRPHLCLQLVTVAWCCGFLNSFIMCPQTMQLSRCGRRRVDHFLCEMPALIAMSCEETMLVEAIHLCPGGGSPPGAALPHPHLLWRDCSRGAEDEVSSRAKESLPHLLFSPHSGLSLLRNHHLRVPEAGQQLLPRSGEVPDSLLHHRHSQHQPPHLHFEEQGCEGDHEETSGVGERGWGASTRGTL
Procedure, shortened: as §1

[4] = biological target: T4, OR2Y1 (Homo sapiens) (UniProt Q8NGV0)
T4 sequence (whole entry): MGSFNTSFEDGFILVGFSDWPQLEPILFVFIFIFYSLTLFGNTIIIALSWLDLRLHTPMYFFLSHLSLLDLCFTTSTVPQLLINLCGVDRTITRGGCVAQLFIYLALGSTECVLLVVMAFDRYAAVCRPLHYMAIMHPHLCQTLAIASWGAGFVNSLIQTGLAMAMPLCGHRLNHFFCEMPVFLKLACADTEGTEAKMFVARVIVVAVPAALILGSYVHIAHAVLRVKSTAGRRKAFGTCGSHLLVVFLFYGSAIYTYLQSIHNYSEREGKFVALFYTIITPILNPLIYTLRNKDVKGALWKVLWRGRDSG
Procedure, shortened: as §1

[5] = tested on: T5, OR2Y1
T5 sequence (whole entry): T4 sequence (whole entry) with V200L
Procedure, shortened: as §1

[6] = biological target: T6, OR2Z1 (Homo sapiens) (UniProt Q8NG97)
T6 sequence (whole entry): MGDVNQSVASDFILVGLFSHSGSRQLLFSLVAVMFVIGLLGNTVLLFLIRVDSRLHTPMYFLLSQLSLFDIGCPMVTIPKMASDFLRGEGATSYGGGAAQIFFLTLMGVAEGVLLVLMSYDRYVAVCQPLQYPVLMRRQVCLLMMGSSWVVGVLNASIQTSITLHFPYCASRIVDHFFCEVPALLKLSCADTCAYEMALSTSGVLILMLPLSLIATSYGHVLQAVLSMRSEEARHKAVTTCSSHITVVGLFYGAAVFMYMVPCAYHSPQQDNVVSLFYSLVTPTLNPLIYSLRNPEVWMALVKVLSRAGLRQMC
Procedure, shortened: as §1

[7] = tested on: T7, OR3A1
T7 sequence (whole entry): T1 sequence (whole entry) with R125Q
Procedure, shortened: as §1

[8] = biological target: T8, OR3A2 (Homo sapiens) (UniProt P47893)
T8 sequence (whole entry): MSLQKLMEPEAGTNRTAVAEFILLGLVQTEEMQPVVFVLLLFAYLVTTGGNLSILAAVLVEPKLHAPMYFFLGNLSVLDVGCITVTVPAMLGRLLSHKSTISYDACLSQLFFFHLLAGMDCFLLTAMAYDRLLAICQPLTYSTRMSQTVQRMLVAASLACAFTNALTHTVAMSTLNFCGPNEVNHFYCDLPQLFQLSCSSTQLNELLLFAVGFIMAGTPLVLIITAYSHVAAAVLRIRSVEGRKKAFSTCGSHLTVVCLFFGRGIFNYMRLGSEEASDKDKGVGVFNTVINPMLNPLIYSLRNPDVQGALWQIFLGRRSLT
Procedure, shortened: as §1

[9] = tested on: T9, OR3A2 R317K
T9 sequence (whole entry): T8 sequence (whole entry) with R317K
Procedure, shortened: as §1

[10] = biological target: T10, OR3A3 (Homo sapiens) (UniProt P47888)
T10 sequence (whole entry): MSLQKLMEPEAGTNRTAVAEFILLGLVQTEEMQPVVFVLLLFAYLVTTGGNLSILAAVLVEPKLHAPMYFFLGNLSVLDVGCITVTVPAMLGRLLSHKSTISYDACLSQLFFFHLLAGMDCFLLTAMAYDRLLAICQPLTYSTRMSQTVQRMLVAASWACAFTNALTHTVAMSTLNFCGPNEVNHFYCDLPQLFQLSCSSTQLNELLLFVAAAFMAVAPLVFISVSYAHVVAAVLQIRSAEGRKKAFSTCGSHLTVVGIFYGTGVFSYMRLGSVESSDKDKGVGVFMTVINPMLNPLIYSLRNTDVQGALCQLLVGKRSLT
Procedure, shortened: as §1

[11] = tested on: T11, OR3A3 T48I L132F
T11 sequence (whole entry): T10 sequence (whole entry) with T48I, L132F
Procedure, shortened: as §1

[12] = biological target: OR4A15 (Homo sapiens) (UniProt Q8NGL6)
Sequence of OR4A15 (Homo sapiens) (Q8NGL6 whole entry): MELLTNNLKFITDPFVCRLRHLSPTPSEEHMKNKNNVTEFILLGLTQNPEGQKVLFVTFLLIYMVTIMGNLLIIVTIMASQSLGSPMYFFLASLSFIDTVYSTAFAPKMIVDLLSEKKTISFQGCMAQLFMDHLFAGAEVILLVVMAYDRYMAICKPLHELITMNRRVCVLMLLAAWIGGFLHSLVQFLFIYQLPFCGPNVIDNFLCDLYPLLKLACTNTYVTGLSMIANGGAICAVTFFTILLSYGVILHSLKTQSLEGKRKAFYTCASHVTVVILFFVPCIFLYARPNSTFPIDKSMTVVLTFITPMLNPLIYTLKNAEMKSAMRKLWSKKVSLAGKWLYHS
Procedure, shortened: as §1

[13] = biological target: T12, OR4A16 (Homo sapiens) (UniProt Q8NH70)
T12 sequence (whole entry): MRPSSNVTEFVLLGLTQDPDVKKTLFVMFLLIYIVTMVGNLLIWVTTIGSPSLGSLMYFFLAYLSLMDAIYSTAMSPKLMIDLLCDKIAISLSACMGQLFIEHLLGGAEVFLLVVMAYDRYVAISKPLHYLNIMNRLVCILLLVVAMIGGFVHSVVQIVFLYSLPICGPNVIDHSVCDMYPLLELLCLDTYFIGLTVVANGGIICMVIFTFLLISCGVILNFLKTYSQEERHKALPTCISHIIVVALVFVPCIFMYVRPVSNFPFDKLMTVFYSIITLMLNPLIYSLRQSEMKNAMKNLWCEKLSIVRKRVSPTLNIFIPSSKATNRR
Procedure, shortened: as §1

[14] = biological target: T13, OR4A47 (Homo sapiens) (UniProt Q6IF82)
T13 sequence (whole entry): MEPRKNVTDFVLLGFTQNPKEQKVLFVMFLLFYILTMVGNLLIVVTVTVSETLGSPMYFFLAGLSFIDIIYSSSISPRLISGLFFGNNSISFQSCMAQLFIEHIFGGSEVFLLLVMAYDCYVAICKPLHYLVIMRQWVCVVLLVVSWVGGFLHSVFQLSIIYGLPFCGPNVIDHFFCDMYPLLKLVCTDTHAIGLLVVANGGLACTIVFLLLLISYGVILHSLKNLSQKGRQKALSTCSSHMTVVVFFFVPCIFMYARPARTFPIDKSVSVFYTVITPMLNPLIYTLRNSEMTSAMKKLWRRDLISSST
Procedure, shortened: as §1

[15] = biological target: T14, OR4A5 (Homo sapiens) (UniProt Q8NH83)
T14 sequence (whole entry): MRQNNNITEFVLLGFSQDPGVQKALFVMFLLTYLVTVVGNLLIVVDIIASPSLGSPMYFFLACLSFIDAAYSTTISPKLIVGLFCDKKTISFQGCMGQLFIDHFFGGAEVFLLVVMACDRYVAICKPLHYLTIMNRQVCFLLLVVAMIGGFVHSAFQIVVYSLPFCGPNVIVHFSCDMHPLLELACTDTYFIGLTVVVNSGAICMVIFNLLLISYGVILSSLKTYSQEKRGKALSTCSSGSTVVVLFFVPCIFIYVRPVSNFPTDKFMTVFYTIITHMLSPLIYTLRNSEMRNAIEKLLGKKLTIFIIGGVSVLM
Procedure, shortened: as §1

[16] = biological target: T15, OR4B1 (Homo sapiens) (UniProt Q8NGF8)
T15 sequence (whole entry): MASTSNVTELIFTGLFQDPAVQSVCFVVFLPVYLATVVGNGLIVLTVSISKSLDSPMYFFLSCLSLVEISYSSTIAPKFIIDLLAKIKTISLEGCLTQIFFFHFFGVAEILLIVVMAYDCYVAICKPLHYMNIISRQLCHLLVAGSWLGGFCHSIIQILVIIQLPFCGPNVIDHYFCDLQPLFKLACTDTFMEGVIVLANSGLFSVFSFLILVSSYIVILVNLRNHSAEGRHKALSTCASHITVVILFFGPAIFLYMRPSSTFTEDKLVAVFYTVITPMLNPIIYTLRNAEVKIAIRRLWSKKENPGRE
Procedure, shortened: as §1

[17] = biological target: T16, OR4C11 (Homo sapiens) (UniProt Q6IEV9)
T16 sequence (whole entry): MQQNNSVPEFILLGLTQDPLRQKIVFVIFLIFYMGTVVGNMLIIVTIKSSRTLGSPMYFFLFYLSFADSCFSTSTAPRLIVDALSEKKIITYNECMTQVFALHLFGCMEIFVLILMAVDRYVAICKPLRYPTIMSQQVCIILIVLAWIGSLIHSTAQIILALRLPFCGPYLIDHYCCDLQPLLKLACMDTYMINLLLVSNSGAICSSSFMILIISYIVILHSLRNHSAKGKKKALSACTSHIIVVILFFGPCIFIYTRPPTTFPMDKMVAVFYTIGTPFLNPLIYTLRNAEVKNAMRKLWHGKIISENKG
Procedure, shortened: as §1

[18] = biological target: OR4C12 (Homo sapiens) (UniProt Q96R67)
Sequence of OR4C12 (Homo sapiens) (Q96R67 whole entry): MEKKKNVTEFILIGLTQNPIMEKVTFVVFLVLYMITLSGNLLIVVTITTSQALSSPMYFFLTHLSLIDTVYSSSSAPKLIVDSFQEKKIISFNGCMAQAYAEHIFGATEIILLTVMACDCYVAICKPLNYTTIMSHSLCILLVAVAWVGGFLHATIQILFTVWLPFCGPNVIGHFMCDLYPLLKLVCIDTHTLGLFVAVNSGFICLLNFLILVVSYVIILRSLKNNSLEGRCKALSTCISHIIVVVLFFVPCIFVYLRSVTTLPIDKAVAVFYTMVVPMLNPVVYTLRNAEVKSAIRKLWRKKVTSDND
Procedure, shortened: as §1

Measured: odorant receptor agonist call

COc1ccc(COC=O)cc1
inactive: [1]

CC(C=O)Cc1ccccc1 (stereo not drawn)
active: [1]

CCC1OC(=O)C(O)=C1C (stereo not drawn)
inactive: all assays above

CC1=C(O)C(=O)C(C)O1 (stereo not drawn)
inactive: all assays above

CC(C)CC=O
inactive: [1]

OCC=Cc1ccccc1
inactive: [1]

CC1=NC(C)C(C)S1 (stereo not drawn)
inactive: all assays above
